Assay results as given in ChEMBL document CHEMBL1156688, “Synthesis and biological activities of a series of 4,5-diaryl-3-hydroxy-2(5H)-furanones” (Eur J Med Chem, 2008).

What was measured:
[1] = biological target: T1, Polyunsaturated fatty acid 5-lipoxygenase (Homo sapiens) (UniProt P09917); assay: Inhibition of 5LOX in human whole blood assessed as inhibition of calcium ionophore A-stimulated 5-HETE production at 10 uM; type: tissue-based; design: scale not given: the % may be the effect or the level left
T1 sequence (whole entry): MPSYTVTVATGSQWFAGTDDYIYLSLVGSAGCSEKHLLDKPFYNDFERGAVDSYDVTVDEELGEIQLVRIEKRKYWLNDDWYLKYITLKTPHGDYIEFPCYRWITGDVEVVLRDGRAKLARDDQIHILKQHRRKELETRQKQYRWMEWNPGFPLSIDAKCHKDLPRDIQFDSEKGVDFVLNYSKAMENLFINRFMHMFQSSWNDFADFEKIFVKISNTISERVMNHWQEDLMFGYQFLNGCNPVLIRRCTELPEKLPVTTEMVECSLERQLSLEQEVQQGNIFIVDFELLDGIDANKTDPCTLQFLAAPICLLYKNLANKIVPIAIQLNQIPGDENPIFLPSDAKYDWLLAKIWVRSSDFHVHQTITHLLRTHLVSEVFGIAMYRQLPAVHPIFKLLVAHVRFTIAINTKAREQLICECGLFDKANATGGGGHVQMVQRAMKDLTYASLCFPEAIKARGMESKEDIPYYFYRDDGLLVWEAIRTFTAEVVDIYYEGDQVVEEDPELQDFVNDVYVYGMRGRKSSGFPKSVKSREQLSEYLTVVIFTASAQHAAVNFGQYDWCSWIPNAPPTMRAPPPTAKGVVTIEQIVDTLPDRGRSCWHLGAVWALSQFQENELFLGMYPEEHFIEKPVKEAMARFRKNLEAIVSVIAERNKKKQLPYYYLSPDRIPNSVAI
Summary of the method: (§1)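 Fresh heparinized blood from normal volunteers, in 1 mL aliquots, was preincubated 15 min at 37 °C with compound or DMSO vehicle. It was then stimulated with calcium ionophore A23187 for 30 min at 37 °C. Eicosanoids were extracted into ethyl acetate, dried under nitrogen and redissolved in mobile phase. 5-HETE was quantified by reversed-phase HPLC with UV detection.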

[2] = biological target: T1, Polyunsaturated fatty acid 5-lipoxygenase (Homo sapiens); assay: Inhibition of 5LOX in human whole blood assessed as inhibition of calcium ionophore A-stimulated 5-HETE production at 100 uM; type: tissue-based; design: scale not given: the % may be the effect or the level left; summary of the method: as §1
[3] = biological target: Human immunodeficiency virus type 1 integrase (Human immunodeficiency virus 1, UniProt Q7ZJM1); assay: Inhibition of HIV1 integrase
Chain of Human immunodeficiency virus type 1 integrase (Q7ZJM1 whole entry): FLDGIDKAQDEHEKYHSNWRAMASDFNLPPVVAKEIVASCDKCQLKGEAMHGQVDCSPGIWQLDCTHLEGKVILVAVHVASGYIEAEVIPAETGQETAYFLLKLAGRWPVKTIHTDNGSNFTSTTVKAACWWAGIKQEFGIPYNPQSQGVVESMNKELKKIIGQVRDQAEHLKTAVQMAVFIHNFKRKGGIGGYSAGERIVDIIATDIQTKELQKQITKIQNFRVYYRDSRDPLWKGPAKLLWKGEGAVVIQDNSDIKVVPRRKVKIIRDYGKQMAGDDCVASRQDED
Summary of the method: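 Wild-type HIV-1 integrase (1 pmol) was tested in a 3′-processing reaction with 0.025 pmol labelled U5A/U5B double-stranded DNA substrate. Buffer was 20 mM Hepes pH 7.2, 10 mM MgCl2, 25 mM NaCl and 1 mM DTT. Oligonucleotides were gel-purified on 18% denaturing acrylamide/urea.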

[4] = Antioxidant activity assessed as inhibition of peroxynitrite-induced evans blue bleaching at 50 uM; type: functional; design: scale not given: the % may be the effect or the level left
Summary of the method: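 Room-temperature assay in 50 mM phosphate-buffered saline, pH 7.4, containing 0.1 mM diethylenetriaminepentaacetic acid, 90 mM NaCl and 5 mM KCl. Test compound, Evans Blue ([…] as printed) and peroxynitrite ([…] as printed) were mixed rapidly. Bleaching was read at 608 nm. Blanks held DMF alone or peroxynitrite degraded for 5 min.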

PC-3 [5] = assay: Antiproliferative activity against human PC3 cells at 10 uM after 72 hrs by MTT assay; type: functional; details: PC-3, 72 h
Summary of the method: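 PC3 cells were grown in RPMI 1640 with 10% fetal calf serum at 37 °C under 5% CO2. They were plated at 1.8 × 10^4 cells/well and grown 3 days, then serum-starved 24 h to synchronize. Compounds were added in medium with less than 0.1% DMSO. Growth was estimated by colorimetric MTT after 72 h.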

[6] = DPPH radical scavenging activity assessed as ratio of drug concentration to DPPH concentration producing 50% decrease in DPPH after 5 mins; type: functional
Summary of the method: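 DPPH decay was followed spectrophotometrically at 515 nm, read every 0.02 min, starting from about […] DPPH. ECR50 is the ratio of antioxidant to DPPH concentration giving a 50% fall in DPPH; the methods state 6 min of reaction. Trolox and ascorbic acid served as references.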

PC-3 [7] = assay: Antiproliferative activity against human PC3 cells after 72 hrs by MTT assay; details: PC-3, 72 h
[8] = biological target: Prostaglandin G/H synthase 1 (Homo sapiens) (UniProt P23219); assay: Inhibition of COX1 at 100 uM

O=C1OC(c2ccc(O)cc2)C(c2ccc(O)cc2)=C1O (configuration not stated)
Activity [1]: 0%
Activity [2]: 27.8%
IC50 [3]: 220 µM
Activity [4]: 44.9%
inhibition at 10 µM (PC-3 [5]): 0%
Ratio [6]: 0.32

O=C1OC(c2ccc(OCc3ccccc3)c(OCc3ccccc3)c2)C(c2ccc(F)cc2)=C1O (configuration not stated)
Activity [1]: 0%
IC50 [3]: 10 µM
Activity [4]: 0%

O=C1OC(c2cc(O)cc(O)c2)C(c2ccc(F)cc2)=C1O (configuration not stated)
Activity [1]: 0%
Activity [2]: 10.7%
IC50 [3]: 92 µM
Activity [4]: 40.9%
inhibition at 10 µM (PC-3 [5]): 0%

O=C1OC(c2cc(OCc3ccccc3)cc(OCc3ccccc3)c2)C(c2ccc(F)cc2)=C1O (configuration not stated)
Activity [1]: 0%
IC50 [3]: 30 µM
Activity [4]: 0%

O=C1OC(c2cc(OCc3ccccc3)cc(OCc3ccccc3)c2)C(c2ccc(O)cc2)=C1O (configuration not stated)
Activity [1]: 32%
IC50 [3]: > 300 µM
Activity [4]: 10.4%
Ratio [6]: 0.65

O=C1OC(c2ccc(O)c(O)c2)C(c2ccc(O)cc2)=C1O (configuration not stated)
Activity [1]: 35.4%
Activity [2]: 79.5%
IC50 [3]: 9.2 µM
Activity [4]: 92%
inhibition at 10 µM (PC-3 [5]): 20%
Ratio [6]: 0.25

O=C1OC(c2ccc(O)cc2)C(c2ccc(F)cc2)=C1O (configuration not stated)
Activity [1]: 0%
Activity [2]: 0%
IC50 [3]: 300 µM
Activity [4]: 0%
inhibition at 10 µM (PC-3 [5]): 31%

O=C1OC(c2cc(O)cc(O)c2)C(c2ccc(O)cc2)=C1O (configuration not stated)
Activity [1]: 0%
Activity [2]: 11.6%
IC50 [3]: 22 µM
Activity [4]: 33.1%
inhibition at 10 µM (PC-3 [5]): 39%
Ratio [6]: 0.47

Cc1ccc(-c2cc(C(F)(F)F)nn2-c2ccc(S(N)(=O)=O)cc2)cc1 [CELECOXIB]
IC50 (PC-3 [7]): 48 µM

O=C1OC(c2ccccc2)C(c2ccc(O)cc2)=C1O (configuration not stated)
Activity [1]: 0%
Activity [2]: 18.6%
inhibition [8]: 32.9%
IC50 [3]: > 300 µM
Activity [4]: 29.4%
Ratio [6]: 0.49

O=C1OC(c2ccc(F)cc2)C(c2ccc(O)cc2)=C1O (configuration not stated)
Activity [1]: 0%
Activity [2]: 16.4%
inhibition [8]: 16.4%
IC50 [3]: > 300 µM
Activity [4]: 46.5%
Ratio [6]: 0.27

O=C1OC(c2ccc(OCc3ccccc3)cc2)C(c2ccc(F)cc2)=C1O (configuration not stated)
Activity [1]: 0%
IC50 [3]: > 300 µM
Activity [4]: 0%

Cc1c(C)c2c(c(C)c1O)CCC(C)(C(=O)O)O2 (configuration not stated)
Activity [4]: 90%
Ratio [6]: 0.26

O=C1OCC(c2ccc(O)cc2)=C1O
IC50 [3]: 3.6 µM

O=C1OC(c2ccc(OCc3ccccc3)cc2)C(c2ccc(O)cc2)=C1O (configuration not stated)
Activity [1]: 0%
IC50 [3]: > 300 µM
Activity [4]: 0%
Ratio [6]: 0.3

O=C1OC(c2ccc(OCc3ccccc3)c(OCc3ccccc3)c2)C(c2ccc(O)cc2)=C1O (configuration not stated)
Activity [1]: 12.7%
IC50 [3]: 1 µM
Activity [4]: 4.9%
Ratio [6]: 0.71

O=C1O[C@H]([C@@H](O)CO)C(O)=C1O
Activity [4]: 83.6%
Ratio [6]: 0.26
